Screening data from PubChem BioAssay.
Only some compounds are listed: those with a hit (about 2.6% of all), similar ones and a draw of the others.
SENP8 block-1 – human SENP8 protease inhibitors, primary screen, biochemical, fluorescence, Nedd8 protein substrate, uHTS | 360,000 compounds, 0.64% hits | AID 602440, 2012 | inhibition, % at 20 µM | Sentrin-specific protease 8 (Homo sapiens), Q96LD8 | recombinant SENP8; in the data active = inhibition mostly above about 40%, no sharp cut-off; inactive = mostly below about 27%
SENP8 block-2 – SENP8 protease inhibitors, primary screen, biochemical, luminescence | Sentrin-specific protease 8 (Homo sapiens), Q96LD8 | purified SENP8, Z-RLRGG-aminoluciferin cleavage | inhibition, % at 10 µM | 330,000 compounds, 1.2% hits | AID 2540, 2010; in the data active = inhibition above about 50%
SENP6 block – SENP6 protease inhibitors, primary screen, biochemical, luminescence, uHTS | Sentrin-specific protease 6 (Homo sapiens), Q9GZR1 | Recombinant SENP6 catalytic domain, aminoluciferin luminescence | inhibition, % at 10 µM | 330,000 compounds, 1.8% hits | AID 2599, 2010;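 active = inhibition above about 50% at the single tested dose, limit read from the data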
SENP1 FRET inh – human SENP1 catalytic domain inhibitors, primary screen, biochemical, FRET, uHTS | AID 624204, 2012 | recombinant SENP1 catalytic domain, CyPet-SUMO1-YPet FRET cleavage | 360,000 compounds, 0.21% hits | inhibition, % at 10 µM | Sentrin-specific protease 1 (Homo sapiens), Q9P0U3;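 active = inhibition at least 30% at 10 µM, raw YFP signal under a set limit, fluorescence ratio 0.5 to 1.5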
Target sequence (Q9P0U3 419-644 limits assumed): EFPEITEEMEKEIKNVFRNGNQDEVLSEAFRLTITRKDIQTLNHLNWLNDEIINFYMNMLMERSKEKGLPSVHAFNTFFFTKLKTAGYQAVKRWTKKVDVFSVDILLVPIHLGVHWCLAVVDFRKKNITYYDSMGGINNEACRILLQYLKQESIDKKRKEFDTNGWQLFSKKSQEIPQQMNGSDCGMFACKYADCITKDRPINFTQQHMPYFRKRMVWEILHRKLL
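system = hSENP1 catalytic domain, recombinant | reagent = SFCypet-SUMO1-SFYpet substrate at 25 nM | doses = one dose per compound, 10 µM, 0.5% DMSO | incubation = enzyme reaction for 50 min at room temperature, dark | measured by = FRET, CFP and YFP emission | controls = no-enzyme low, enzyme-DMSO high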
SENP7 inh – SENP7 protease inhibitors, primary screen, biochemical, luminescence, uHTS. 330,000 compounds, 1.5% hits. Sentrin-specific protease 7 (Homo sapiens), Q9BQF6. inhibition, % at 5 µM. recombinant SENP7, Z-RLRGG-aminoluciferin luminescence, 40 min;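 active = inhibition above about 50% at the single test dose, limit read from the data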
Target sequence (Q9BQF6 706-1050 limits assumed): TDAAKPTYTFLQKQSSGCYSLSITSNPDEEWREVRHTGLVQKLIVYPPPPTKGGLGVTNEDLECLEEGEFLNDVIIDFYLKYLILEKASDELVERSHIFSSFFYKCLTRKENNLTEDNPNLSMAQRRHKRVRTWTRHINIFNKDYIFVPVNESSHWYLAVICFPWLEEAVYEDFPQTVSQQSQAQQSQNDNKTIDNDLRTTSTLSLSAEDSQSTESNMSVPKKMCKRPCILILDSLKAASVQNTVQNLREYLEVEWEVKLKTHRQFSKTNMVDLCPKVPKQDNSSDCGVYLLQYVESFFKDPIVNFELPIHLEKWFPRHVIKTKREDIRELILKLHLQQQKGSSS
Platelet DG rel – inhibitors of platelet dense granule secretion, primary screen, cell-based, MLPCN, human platelets. human platelet-rich plasma, SFLLRN dense granule ATP release, luminescence. inhibition, %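 (compounds screened at 7.5 µM in platelet-rich plasma)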. 300,000 compounds, 0.22% hits. AID 1663, 2009;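 active = mean replicate score, as percent of positive control, at or above 50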
SENP8 inh conf – human SENP8 protease inhibitors, confirmation, biochemical, Nedd8 protein substrate, single concentration; shares compounds with SENP8 block-1; purified SENP8, Nedd8-AMC/pro-Nedd8 cleavage fluorescence, 30 min; inhibition, % at 25 µM; 1,400 compounds, 15% hits; AID 624319, 2012; in the data active = inhibition mostly above about 39%, no sharp cut-off; inactive = mostly below about 34%
SENP1 inh conf – human SENP1 catalytic domain inhibitors, confirmation, biochemical, FRET endpoint, single concentration; shares compounds with SENP1 FRET inh; recombinant SENP1, CyPet-SUMO1-YPet FRET cleavage; inhibition, % at 10 µM; 520 compounds, 34% hits; AID 651678, 2012; in the data active = inhibition mostly above about 35%, no sharp cut-off; inactive = mostly below about 32%
SENP1 kin conf – human SENP1 catalytic domain inhibitors, confirmation, biochemical, kinetic FRET, single concentration; inhibition, % at 10 µM; 520 compounds, 26% hits; shares compounds with SENP1 FRET inh; recombinant SENP1, CyPet-SUMO1-YPet FRET kinetic cleavage; in the data active = inhibition mostly above about 32%, no sharp cut-off; inactive = mostly below about 29%
Hits are given with their value; 0 = inactive; - = no result shown.

SMILES	SENP8 block-1	SENP8 block-2	SENP6 block	SENP1 FRET inh	SENP7 inh	Platelet DG rel	SENP1 inh conf	SENP1 kin conf	others
Clc1ccc(-c2ccc(C=Nc3ccc(N4CCOCC4)cc3)o2)c(Cl)c1	0	0	0	32.2	0	0	0	0
COc1ccc2c3c(n(C(=O)OC(C)(C)C)c2c1)C1CC=C(COC(C)=O)CN1CC3 (centres undefined)	0	-	-	0	-	-	-	-
CCOc1cc([N+](=O)[O-])cc2c1C(=O)Nc1ccccc1O2	0	0	0	54	0	0	0	0
CCOC(=O)C1CCCN(C2=NC(=O)/C(=C/c3ccc(O)c(OC)c3)S2)C1 (centres undefined)	0	0	0	69	0	0	110	66
Cn1c(/C(C#N)=C(\O)c2ccc([N+](=O)[O-])s2)nc2ccccc21	0	0	0	46.5	0	0	0	0
CC(=O)c1ccc(N2CCN(C(=O)CCS(=O)(=O)c3ccc4c(c3)NC(=O)CS4)CC2)cc1	0	0	0	0	0	0	-	-
O=C(COC(=O)c1cccnc1Nc1ccccc1F)NC1CC1	0	0	0	0	0	0	-	-
CCOc1ccccc1N=Nc1c(C)[nH]n(C(N)=S)c1=O	0	0	0	48	0	0	0	0
CCn1c(SCC(=O)N2CCN(c3ccccc3)CC2)nc2c([nH]c3ccccc32)c1=O	0	0	0	0	0	0	-	-
COc1cc(Br)c(/C=C/c2ccc3cccc(O)c3n2)cc1OC	0	0	0	0	0	0	-	-
N#Cc1c(-c2ccc(Cl)cc2)c(-c2ccc(Cl)cc2)nn(CCO)c1=O	0	-	-	0	-	-	-	-
C=CCNC(=O)c1cccc2c1C(=O)c1ccc(N3CCOCC3)cc1S2(=O)=O	0	0	0	80.1	0	-	61.0	44.7
CC(=O)c1cccc(NC(=O)c2cc(C(C)C)on2)c1	0	0	0	0	0	0	-	-
O=C(OCc1cccc([N+](=O)[O-])c1)c1ccc[nH]c1=O	0	0	0	0	0	0	-	-
Cc1c(C#N)c(O)[nH]c(=O)c1N=Nc1ccc(Br)cc1C(=O)O	45.5	-	-	38.5	-	0	57.3	33.9
CN(CCc1ccccc1)C(=O)c1ccc(NC(=O)Cc2ccc(NC(=O)C3CCN(C(=O)c4ccccc4)CC3)cc2)cc1	0	-	-	0	-	-	-	-
CC(NS(=O)(=O)c1ccc2c(c1)oc(=O)n2C)c1ccccc1 (centres undefined)	0	0	0	34	0	0	0	0
O=C1NC(=S)N/C1=C/c1cccc([N+](=O)[O-])c1O	0	0	0	40	0	0	0	0
NC(=O)C[n+]1cccc2ccccc21	0	0	0	39.4	0	0	0	0
Cc1cc(C)nc(N(C#N)Cc2ccccc2Cl)n1	0	0	0	0	0	0	-	-
Cc1ccc(C(=O)C[n+]2cccc3ccccc32)cc1	0	0	0	30.2	0	0	0	0
O=C(NCc1cccc(Cl)c1)c1ccc(N2CC3CC(C2)c2cccc(=O)n2C3)c(NC(=O)c2cccnc2)c1 (centres undefined)	0	0	0	0	0	0	-	-
COc1ccccc1/C=C/C=NC1C(=O)N(c2ccccc2)[N+](C)=C1C (centres undefined)	0	0	0	0	0	0	-	-
C=CCOc1c(Br)cc(/C=C2\SC(=Nc3ccccc3)NC2=O)cc1OC	0	0	0	42	0	0	0	0
CCCN(CCC)C(=O)Cn1c(=O)c2sccc2n2c(=S)sc(-c3ccccc3)c12	0	0	0	66	0	0	47	0
SMILES	SENP8 block-1	SENP8 block-2	SENP6 block	SENP1 FRET inh	SENP7 inh	Platelet DG rel	SENP1 inh conf	SENP1 kin conf	others
CC(=O)Oc1ccc2occ(C(=O)c3cccs3)c2c1	0	0	0	0	0	0	-	-
CCN1/C(=C/C=C2/SC(=Nc3cccc4ncccc34)N(C)C2=O)Sc2ccccc21	0	-	-	37	-	-	0	0
Cc1ccc(OCCNC(=O)CNC(=O)c2ccc(Cl)c([N+](=O)[O-])c2)cc1	0	0	0	0	0	-	-	-
CN(C)c1ccc(CCc2ccc(N)cc2)cc1	0	0	0	0	0	0	-	-
CCCCNC(=O)C1(C)CCN1C(=O)c1ccc(C)c(F)c1 (centres undefined)	0	-	-	0	-	-	-	-
CN(C)c1cccc2c(S(=O)(=O)N3CCOCC3)cccc12	0	0	0	41	0	0	0	0
CCC(=Nc1ccc(N)cc1)C1=C(O)C(C(=O)OC)C(C)(C)CC1=O (centres undefined)	70	0	0	54	0	0	0	0
Cc1sc(-c2ccccn2)nc1OC(=O)c1cccc(Cl)c1Cl	0	0	0	36	0	0	0	50
Cc1ccc(S(=O)(=O)NCc2ccccc2NS(=O)(=O)c2ccc(C)cc2)cc1	0	-	-	0	-	-	-	-
Cc1nc2ccc(NS(=O)(=O)c3ccc(F)c(F)c3)cc2s1	0	0	0	54.0	0	-	0	0
COC(=O)c1sccc1NC(=O)Nc1ccccc1C	0	0	0	0	0	-	-	-
O=[N+]([O-])c1ccc(-c2cn(-c3ccccc3F)c(=S)[nH]2)cc1	0	0	0	30.0	0	0	0	0
Cc1cccc(NC(=O)COC(=O)CN2C(=O)C3CCCCC3C2=O)c1C (centres undefined)	0	-	-	0	-	-	-	-
COCOCCn1cc(CN2CCS(=O)(=O)N(Cc3ccc(-c4ccncc4)cc3)C(C(C)C)C2=O)nn1 (centres undefined)	0	-	-	0	-	-	-	-
CCOC(=O)c1c2c3c(c(Cl)ccc3[nH]c1=O)C(=O)c1ccccc1-2	0	0	0	57	0	0	40	0
CC1(C)CC(=O)C=C(c2ccc(-c3ccc4[nH]ccc4c3)cc2)C1=O	0	-	-	29	-	-	0	0
CC1=NC(=O)C(N=Nc2cccc(C(=O)O)c2)N1c1ccccc1 (centres undefined)	0	0	0	0	0	0	-	-
CSc1ncc(CNc2cc([N+](=O)[O-])ccc2C)c(N)n1	0	0	0	37	0	0	0	0
